Results pooled from the literature.
Compare with care: the assays were run in different laboratories.
SLC6A3: Sodium-dependent dopamine transporter (SLC6A3, Homo sapiens, UniProt Q01959)
DRD3: D(3) dopamine receptor (DRD3, Homo sapiens, UniProt P35462)
PPARG: Peroxisome proliferator-activated receptor gamma (PPARG, Homo sapiens, UniProt P37231)
CASP3: Caspase-3 (CASP3, Homo sapiens, UniProt P42574)
CA12: Carbonic anhydrase 12 (CA12, Homo sapiens, UniProt O43570)

CCN(CC)c1ccc(C2Nc3ccc(C(=O)c4ccccc4)cc3NC3=C2C(=O)CC(C)(C)C3)cc1 (stereo not shown)  Ki (SLC6A3; cell-free assay, radioligand): > 10 µM
CN(CCCCNC(=O)c1cc2ccccc2[nH]1)[C@@H]1Cc2cccc3[nH]c(=O)n(c23)C1  Ki (DRD3; ligand displacement, radioligand; cell membranes): 0.0827 µM
CC1(C)C=Cc2c(cc3oc(-c4ccccc4)c(O)c(=O)c3c2O)O1  Ki (PPARG; cell-free assay, TR-FRET): 3.2 µM
O=C(/C=C(/Nc1ccccc1)C(=O)c1ccccc1)c1ccccc1  Ki (DNA repair nuclease/redox regulator APEX1 (APEX1, Homo sapiens, UniProt P27695); enzyme activity, inhibitor): 37 µM
CC1Cc2ccccc2N1C(=O)c1nc2ccccc2s1 (stereo not shown)  Ki (DRD3; ligand displacement, radioligand; cell membranes): 14.4 µM
O=c1c(O)c(-c2cc(O)c(O)c(O)c2)oc2cc(O)cc(O)c12  Ki (CASP3; enzyme activity, inhibitor, fluorescence): 68.7 µM
NS(=O)(=O)c1ccc(-n2nccc2-c2ccc(N3CCOCC3)cc2)cc1  Ki (CA12; enzyme activity, inhibitor, stopped-flow): 0.344 µM
COc1ccc2c(c1)C(=O)N(CCCN1CCN(c3ccccc3OC)CC1)C2  Ki (DRD3; ligand displacement, radioligand): 0.389 µM
CN(CCCCNC(=O)c1ccc2scnc2c1)[C@@H]1Cc2cccc3[nH]c(=O)n(c23)C1  Ki (DRD3; ligand displacement, radioligand; cell membranes): 0.427 µM
CN(CCOc1ccc(CC2SC(=O)N(CC(=O)OC(C)(C)C)C2=O)cc1)c1ccccn1 (stereo not shown)  Ki (PPARG; ligand displacement, TR-FRET): 0.103 µM
O=c1c(O)c(-c2ccc(O)c(O)c2)oc2cc(O)cc(O)c12  Ki (CASP3; enzyme activity, inhibitor, fluorescence): 96.4 µM
COc1cccc(CCC2=NCCN2CCc2ccccc2)c1  Ki (DRD3; ligand displacement, radioligand): > 10 µM
CN(CCCCNC(=O)c1nc2ccccc2s1)[C@@H]1Cc2cccc3[nH]c(=O)n(c23)C1  Ki (DRD3; ligand displacement, radioligand; cell membranes): 0.403 µM
CC/C(=C(/c1ccc(O)cc1)c1ccc(OCCN)cc1)c1ccc(O)cc1  Ki (Aromatase (CYP19A1, Homo sapiens, UniProt P11511); enzyme activity, inhibitor, fluorescence): 0.02 µM
OC[C@@]12C[C@@H]1[C@@H](n1cnc3c(NC(C4CCCC4)C4CCCC4)nc(Cl)cc31)[C@H](O)[C@@H]2O  Ki (SLC6A3; cell-free assay, radioligand): 3.9 µM
CNc1nc2cc(OCCCCN3CCC(c4cccc(Cl)c4Cl)CC3)ccc2s1  Ki (SLC6A3; ligand displacement, radioligand): 2.1 µM
CN1CCN(c2ccc(-c3ccnn3-c3ccc(S(N)(=O)=O)cc3)cc2)CC1  Ki (CA12; enzyme activity, inhibitor, stopped-flow): 0.404 µM
CC(C)c1nc2cc(OCCCCN3CCN(c4cccc5c4OCCO5)CC3)ccc2s1  Ki (SLC6A3; ligand displacement, radioligand): 2.5 µM
CC(C)(COP(=O)(O)OP(=O)(O)OC[C@H]1O[C@@H](n2cnc3c(N)ncnc32)[C@H](O)[C@@H]1OP(=O)(O)O)[C@@H](O)C(=O)NCCC(=O)NCCS  Ki (Histone acetyltransferase type B catalytic subunit (Homo sapiens, UniProt O14929); enzyme activity, inhibitor, radiometric): 41.5 µM
